Data reported in ChEMBL document CHEMBL4052614, “Novel 3',5'-diprenylated chalcones inhibited the proliferation of cancer cells in vitro by inducing cell apoptosis and arresting cell cycle phase” (Eur J Med Chem, 2017).
The source made the active and inactive calls. No cut-off for these calls is given here.

Key:
K562 [1] = assay: Cell cycle arrest in human K562 cells assessed as decrease in G1 phase accumulation at 5 umol/L after 48 hrs by propidium iodide staining based flow cytometry; format: functional
Summary of the method: (§1)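 Cells grown in DMEM with 10% FBS and penicillin/streptomycin at 37 °C, 5% CO2, and passaged at least 3 times after thawing. Treated 48 h at 5 µmol/L, DMSO-treated controls. Harvested by trypsin, PBS-washed, fixed in ice-cold ethanol, blocked 1 h at 4 °C in 5% BSA/PBS, RNase 1 µg/mL 30 min at 37 °C, PI 20 µg/mL final. Phase percentages read from PI histograms. Mean ± SD, three independent experiments.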

HEL [2] = assay: Growth inhibition of HEL cells at 5 umol/L after 48 hrs by MTT assay relative to control; format: functional; settings: Homo sapiens, read-out: GI
Summary of the method: (§2)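 Cells kept in DMEM/10% FBS at 37 °C, 5% CO2, seeded at 4×10^3–8×10^3 cells/well, 24 h attachment, then 48 h with compound at 5 µmol/L. MTT (5 mg/mL solution) added for 4 h at 37 °C, formazan taken up in DMSO, A490 read. Percent inhibition as mean ± SD of three independent experiments. Doxorubicin as positive control.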

MDA-MB-231 [3] = assay: Induction of apoptosis in human MDA-MB-231 cells assessed as late apoptotic cells at 5 umol/L after 48 hrs by annexin V-FITC/propidium iodide staining based flow cytometry (reference value: 2.2%); format: functional
K562 [4] = assay: Potency index, ratio of compound effect to (E)-2-Hydroxy-4,4-dimethoxy-3,5-diprenylchalcone effect for growth inhibition of human K562 cells; format: functional
PC-3 [5] = assay: Induction of apoptosis in human PC3 cells assessed as viable cells at 5 umol/L after 48 hrs by annexin V-FITC/propidium iodide staining based flow cytometry (reference value: 86.7%); format: functional; settings: PC-3, 48 h, read-out: Activity
K562 [6] = assay: Induction of morphological changes in human K562 cells assessed as increase in cell rounding at 5 umol/L after 48 hrs by inverted microscopic method; format: functional, cell-based
Summary of the method: (§3)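 Cells cultured in DMEM/10% FBS at 37 °C, 5% CO2. Exposed 48 h to 5 µmol/L compound alongside DMSO controls. Morphology (cell number, rounding, spacing, apoptotic bodies, spindle shape) observed under an inverted microscope with CCD camera.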

PC-3 [7] = assay: Growth inhibition of human PC3 cells at 5 umol/L after 48 hrs by MTT assay relative to control; format: functional; settings: PC-3, 48 h, read-out: GI; summary of the method: as §2
HEL [8] = assay: Potency index, ratio of compound effect to (E)-2-Hydroxy-4,4-dimethoxy-3,5-diprenylchalcone effect for growth inhibition of HEL cells; format: functional, Homo sapiens
MDA-MB-231 [9] = assay: Induction of morphological changes in human MDA-MB-231 cells assessed as reduction in number of apoptotic bodies at 5 umol/L after 48 hrs by inverted microscopic method
K562 [10] = assay: Induction of apoptosis in human K562 cells assessed as necrotic cells at 5 umol/L after 48 hrs by annexin V-FITC/propidium iodide staining based flow cytometry (reference value: 1.2%); format: functional
K562 [11] = assay: Cell cycle arrest in human K562 cells assessed as decrease in G2 phase accumulation at 5 umol/L after 48 hrs by propidium iodide staining based flow cytometry; format: functional; summary of the method: as §1
MDA-MB-231 [12] = assay: Cell cycle arrest in human MDA-MB-231 cells assessed as increase in G2 phase accumulation at 5 umol/L after 48 hrs by propidium iodide staining based flow cytometry; format: functional; summary of the method: as §1
PC-3 [13] = assay: Potency index, ratio of compound effect to (E)-2-Hydroxy-4,4-dimethoxy-3,5-diprenylchalcone effect for growth inhibition of human PC3 cells; format: functional
MDA-MB-231 [14] = assay: Growth inhibition of human MDA-MB-231 cells at 5 umol/L after 48 hrs by MTT assay relative to control; format: functional; settings: MDA-MB-231, 48 h, read-out: GI; summary of the method: as §2
MDA-MB-231 [15] = assay: Induction of apoptosis in human MDA-MB-231 cells assessed as necrotic cells at 5 umol/L after 48 hrs by annexin V-FITC/propidium iodide staining based flow cytometry (reference value: 3.4%); format: functional
MDA-MB-231 [16] = assay: Induction of morphological changes in human MDA-MB-231 cells assessed as increase in cell rounding at 5 umol/L after 48 hrs by inverted microscopic method; format: functional, cell-based; summary of the method: as §3
MDA-MB-231 [17] = assay: Cytotoxicity against human MDA-MB-231 cells after 48 hrs by MTT assay; format: functional, cell-based
Summary of the method: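 Cells kept in DMEM/10% FBS at 37 °C, 5% CO2, seeded at 4×10^3–8×10^3 cells/well and left 24 h to adhere. Exposed 48 h to a range of concentrations. MTT (5 mg/mL solution) added for 4 h at 37 °C, formazan dissolved in DMSO, absorbance read at 490 nm. IC50 derived from concentration–inhibition relation. Doxorubicin as positive control.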

K562 [18] = assay: Induction of apoptosis in human K562 cells assessed as early apoptotic cells at 5 umol/L after 48 hrs by annexin V-FITC/propidium iodide staining based flow cytometry (reference value: 4%); format: functional
HEL [19] = assay: Induction of apoptosis in HEL cells assessed as early apoptotic cells at 5 umol/L after 48 hrs by annexin V-FITC/propidium iodide staining based flow cytometry (reference value: 2.6 to 4.2%); format: functional, Homo sapiens
K562 [20] = assay: Induction of morphological changes in human K562 cells assessed as increase in intracellular space at 5 umol/L after 48 hrs by inverted microscopic method; format: functional, cell-based; summary of the method: as §3
K562 [21] = assay: Induction of apoptosis in human K562 cells assessed as viable cells at 5 umol/L after 48 hrs by annexin V-FITC/propidium iodide staining based flow cytometry (reference value: 92.6%); format: functional; settings: K562, 48 h, read-out: Activity
HEL [22] = assay: Induction of apoptosis in HEL cells assessed as viable cells at 5 umol/L after 48 hrs by annexin V-FITC/propidium iodide staining based flow cytometry (reference value: 93.1 to 94%); format: functional; settings: Homo sapiens, read-out: Activity
PC-3 [23] = assay: Induction of morphological changes in human PC3 cells assessed as increase in cell rounding at 5 umol/L after 48 hrs by inverted microscopic method; format: functional, cell-based
Summary of the method: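 PC3 cells were kept in DMEM with 10% FBS, penicillin and streptomycin at 37 °C under 5% CO2, and were passaged at least 3 times after thawing. Cells were seeded at 4 × 10^3 to 8 × 10^3 cells/well and left to adhere for 24 h. They were then exposed to 5 µmol/L compound for 48 h. Morphology was viewed by inverted microscope against DMSO-treated controls.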

For `COc1c(CC=C(C)C)cc(C(=O)/C=C/c2cccnc2)c(O)c1CC=C(C)C`, which Activity (K562 [1]) is on record?
Its Activity is “Active”.

And the inhibition of growth at 5 µM (HEL [2])?
Its inhibition of growth at 5 µM is 91.7%.

What about the Activity (MDA-MB-231 [3]) of the same molecule?
Its Activity is 36.8%.

And the Ratio (K562 [4])?
The Ratio was 3 - 4.

What about the viability at 5 µM (PC-3 [5]) of the same molecule?
The viability at 5 µM was 44.9%.

What about the Activity (K562 [6]) of the same molecule?
Its Activity is “Active”.

And the inhibition of growth at 5 µM (PC-3 [7])?
Its inhibition of growth at 5 µM is 90.4%.

What about the Ratio (HEL [8]) of the same molecule?
The Ratio was 3 - 4.

And the Activity (MDA-MB-231 [9])?
The Activity was “Active”.

What about the Activity (K562 [10]) of the same molecule?
Its Activity is 11.3%.

And the Activity (K562 [11])?
Its Activity is “Active”.

And the Activity (MDA-MB-231 [12])?
The Activity was “Active”.

And the Ratio (PC-3 [13])?
Its Ratio is 3 - 4.

What about the inhibition of growth at 5 µM (MDA-MB-231 [14]) of the same molecule?
Its inhibition of growth at 5 µM is 83.4%.

What about the Activity (MDA-MB-231 [15]) of the same molecule?
Its Activity is 14.1%.

What about the Activity (MDA-MB-231 [16]) of the same molecule?
The Activity was “Active”.

And the Activity (MDA-MB-231 [17])?
Its Activity is “Dose-dependent effect”.

And the IC50 (MDA-MB-231 [17]; MDA-MB-231, 48 h)?
The IC50 was 3.14 µM.

What about the Activity (K562 [18]) of the same molecule?
Its Activity is 10.1%.

And the Activity (HEL [19])?
The Activity was 5.6%.

And the Activity (K562 [20])?
Its Activity is “Active”.

What about the viability at 5 µM (K562 [21]) of the same molecule?
Its viability at 5 µM is 64%.

What about the viability at 5 µM (HEL [22]) of the same molecule?
The viability at 5 µM was 82.4%.

And the Activity (PC-3 [23])?
The Activity was “Active”.
